{
  "source": "paper PMC3438513",
  "about": "(Cancer research, 2012)",
  "key": {"[1]": {"biological_target": "human CD1d (Homo sapiens, UniProt P15813)", "assay_type": "binding", "outline": "(§1)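 Plates coated with goat anti-mouse IgG Fc-gamma antibody, then washed three times with PBS/Tween. Added human or mouse CD1d-Ig dimer (5 μg/mL) mixed with competitor lipid and 18:1 biotinyl-PE (2 μg/mL) in PBS. Bound biotinyl-PE detected with HRP-avidin. Biotinyl-PE Kd obtained by titration without competitor, fitted to Y = (Bmax*X)/(Kd + X). Competitor constants derived by curve fitting.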"}, "[2]": {"biological_target": "T1, mouse CD1d (Mus musculus, UniProt P11609)", "T1 sequence (P11609 22-305 limits assumed)": "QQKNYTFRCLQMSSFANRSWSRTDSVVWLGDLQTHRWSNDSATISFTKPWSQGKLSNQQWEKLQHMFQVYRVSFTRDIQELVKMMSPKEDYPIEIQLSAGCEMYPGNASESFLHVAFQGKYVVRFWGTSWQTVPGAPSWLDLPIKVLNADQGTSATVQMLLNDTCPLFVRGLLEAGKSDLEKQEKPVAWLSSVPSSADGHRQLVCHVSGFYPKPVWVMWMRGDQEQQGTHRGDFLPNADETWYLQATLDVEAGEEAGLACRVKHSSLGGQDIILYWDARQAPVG", "T1 sequence (P01887 21-119 partner)": "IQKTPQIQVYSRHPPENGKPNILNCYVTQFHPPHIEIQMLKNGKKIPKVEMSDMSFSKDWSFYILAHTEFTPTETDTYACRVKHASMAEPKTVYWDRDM", "assay_type": "binding", "details": "competitor of Biotinyl PE (2 μg/mL), CD1d dimer", "outline": "as §1"}, "[3]": {"system": "α-GalCer-induced NKT cell activation", "assay": "In vivo α-GalCer-induced serum cytokine production", "set-up": "species or system C57BL/6 mice", "details": "1 μg α-GalCer intravenously", "outline": "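C57BL/6 mice, 6–8 weeks old, kept pathogen-free. Given α-GalCer 1 μg intravenously, with or without the test ganglioside at several concentrations. Serum taken at 2, 6, 12, 24, 48 and 72 h. IFN-γ measured by sandwich ELISA on two dilutions of pooled sera, reported as mean ± SD.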"}, "[4]": {"system": "NKT cells", "assay": "Staining of NKT cells with lipid-loaded CD1d-Ig dimers", "assay_type": "cell-based", "details": "human and mouse CD1d-Ig dimers loaded overnight", "outline": "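Human or mouse CD1d-mouse IgG dimer (1 μg) loaded overnight at 37°C with 1.4 μg lipid or ascites in 50 μL PBS. Used to stain 2 × 10^5 NKT cells on ice for 30 min. Cells washed twice in PBS/5% FBS, then stained with PE rat anti-mouse IgG1 (A85-1) on ice for 30 min; anti-human CD3ε-APC added for human cells. Analysed by flow cytometry.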"}, "[5]": {"system": "CD1d-mediated activation of NKT cells (hybridomas DN32.D3, N38-3C3, N37-1A12)", "assay_type": "cell-based, mouse", "details": "4 h", "outline": "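APCs were L cells stably transfected with WT cd1d1 cDNA. Treated with test ganglioside at increasing concentrations for 4 h at 37°C, washed extensively with PBS, then cocultured with hybridomas DN32.D3, N37-1A12 and N38-3C3 for 20–24 h at 37°C. IL-2 measured by sandwich ELISA. Triplicates, mean ± SEM; experiment repeated three times.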"}, "[6]": {"system": "canonical NKT cell", "details": "high concentrations; ref [9], [24]; cited from earlier work"}},
  "note": "Where “and” joins values, the source holds several entries; their conditions need not be identical. Equal entries are not always repeated. Where two headings read alike, the source gives them in different places.",
  "data": [
    {"compound": "CCCCCCCC/C=C\\CCCCCCCC(=O)OC[C@H](COP(=O)(O)OCCNC(=O)CCCCCN)OC(=O)CCCCCCC/C=C\\CCCCCCCC", "note": "[18:1 PE lipid, 1,2-Dioleoyl-sn-Glycero-3-Phosphoethanolamine-N-(hexanoylamine)]", "values": [
      {"measurement": "IC50", "setting": "[1]; read-out: IC50 in hCD1d, competitor of Biotinyl PE (2 μg/mL), CD1d dimer", "value": "882 ± 125", "unit": "nM"},
      {"measurement": "IC50", "setting": "[2]; read-out: IC50 in mCD1d", "value": "843 ± 181", "unit": "nM"}
    ]},
    {"compound": "CCCCCCCCCCCCCCCCCCCCCCCCCC(=O)N[C@@H](CO[C@H]1O[C@H](CO)[C@H](O)[C@H](O)[C@H]1O)[C@H](O)[C@H](O)CCCCCCCCCCCCCC", "note": "[α-GalCer, α-galactosylceramide]", "values": [
      {"measurement": "time at which serum IFN-γ production was detectable", "setting": "[3]", "value": 2, "unit": "h"},
      {"measurement": "time of peak serum IFN-γ production", "setting": "[3]", "value": 24, "unit": "h"},
      {"measurement": "time of return of serum IFN-γ to baseline", "setting": "[3]", "value": "≤ 48", "unit": "h"},
      {"measurement": "IC50", "setting": "[1]", "value": "84 ± 10", "unit": "nM"},
      {"measurement": "IC50", "setting": "[2]; IC50 in mCD1d", "value": "95 nM and 95.1 nM"},
      {"measurement": "binding of lipid-loaded CD1d-Ig dimers to NKT cells", "setting": "[4]", "value": "bound to NKT cells"}
    ]},
    {"compound": "GT1b", "values": [
      {"measurement": "inhibition of CD1d-mediated activation of NKT cells", "setting": "[5]; increasing doses of purified ganglioside, IL-2 (Fig 3A-C)", "value": "Only GD3 inhibited"}
    ]},
    {"compound": "gangliotriaosylceramide [Gg3Cer]", "values": [
      {"measurement": "reduction in NKT cell activation", "setting": "[5]; gangliosides 5μg/ml, IL-2 (Fig 3D)", "value": "only incubation with GD3 resulted in a significant reduction"},
      {"measurement": "inhibition of canonical NKT cell activation", "setting": "[6]", "value": "inhibit canonical NKT cell activation when used at high concentrations"}
    ]}
  ]
}
